Measured values: ChEMBL document CHEMBL4513216, “Probing the Open Global Health Chemical Diversity Library for Multistage-Active Starting Points for Next-Generation Antimalarials” (ACS Infect Dis, 2020)

Experiment: Toxicity liver stage against HepG2, at 10uM
Format: cell-based
Set-up: test concentration 10 uM, cell line HepG2-A16-CD81EGFP
Details: human, HepG2-A16-CD81EGFP cells; read-out: INHIBITION
In short: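 Uninfected HepG2-A16-CD81EGFP cells, 3 × 10^3 per well, 1536-well, plated on prespotted compound at 10 μM final, parasite-free screening media added to match infected plates; puromycin 10 μM positive, DMSO 0.5% negative; run in parallel with 48 h PbLuc assay at 37 °C, 5% CO2; viability by CellTiter-Glo luminescence, normalized to controls.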

Compound | cytotoxicity at 10 µM
Cc1cccc(N2CC[C@H]3CO[C@H](CN(C)Cc4ccco4)[C@H]3C2)n1 | 13.3%
NC(=O)c1ccc(CNC2CCCSC2)cc1 (stereo unspecified) | -9.44%
Cc1nsc(NC(=O)NC2(CN3CCCCC3)CCCCC2)n1 | 10.6%
Cc1ccc(-c2cc(C(=O)NCC3CCOC3)n[nH]2)s1 (stereo unspecified) | -4.09%
Cc1cnc(Nc2cccc(C3CCCN3Cc3cn(C)nc3C)n2)s1 (stereo unspecified) | 13.2%
c1cnc(N2CCC3(COCc4cnc(-c5cccnc5)nc43)C2)nc1 (stereo unspecified) | 2.57%
COCc1nc(C(=O)NS(=O)(=O)c2cc(C)ccc2C)cs1 | -4.04%
O=C(c1cc(Cl)c[nH]c1=O)N1C[C@H]2CC[C@@H](C1)N(Cc1ccccc1)C2 | -113%
Cn1ccc(C(=O)NC2CCC23CCN(C(=O)c2ccncc2)CC3)c1 (stereo unspecified) | -9.84%
CC(C)c1ncc2c(n1)CN(Cc1nc(-c3ccccn3)no1)CC2 | 1.59%
O=C(Cn1cncn1)NCC1(O)CCCc2ccccc21 (stereo unspecified) | -54.8%
CC(C)NC(=O)N1CC(=O)c2sc(NC3CCCCC3)nc2C1 | -7.91%
CS(=O)(=O)N[C@H]1CCO[C@]2(CCN(C(=O)c3ccccn3)C2)C1 | -73.3%
CC(=O)N(Cc1ncc(C)o1)C1CCN(Cc2ccc(F)c(F)c2)C1 (stereo unspecified) | 13.4%
OC1(c2ccccc2F)CCN(Cc2ccccc2N2CCCC2)CC1 | 13.2%
O=C(c1ccc(CN2CCCCC2)cc1)N1CCCC1c1cccs1 (stereo unspecified) | -7.15%
Cc1cnn(CCNCc2csc(-c3ncccn3)n2)c1 | -7.48%
Cc1cc(NCc2cccc(C#N)c2)ccc1C(N)=O | 10.1%
COc1ccc(C2CCCCCN2Cc2nnc(C)o2)cc1 (stereo unspecified) | -7.12%
C=C(C)COc1ccccc1C(=O)NCc1nc(C)cc(=O)[nH]1 | -3.7%
CC(=O)N1CCN(CC(N)=O)CC(COc2ccccc2)C1 (stereo unspecified) | -28.7%
Cc1ncsc1CCC(=O)N1CCN(CCn2cncn2)CC1 | 3.21%
O=C(NC[C@H]1OC[C@@H]2CCN(C3CCOCC3)C[C@@H]21)c1ccncc1 | 4.98%

Compound | cytotoxicity at 10 µM
Cn1ncc2c1CCCC2NCc1ccc(Cl)s1 (stereo unspecified) | 7.6%
NC(=O)C1CCN(CC(=O)N2CCCC2c2ccsc2)CC1 (stereo unspecified) | -11.4%
COc1ccc(CCC(=O)Nc2cccnc2N2CCCC2)cc1Br | 1.06%
CCN(CC)Cc1nnc2sc(-c3cc(C(C)C)[nH]n3)nn12 | -7.02%
Cc1ccnc(NCC2(N(C)C)CCOCC2)n1 | 3.81%
CCN(CC)CCNc1nc(C(C)C)nc2c(C)nn(CC)c12 | 8.99%
Cc1ccc2[nH]c(C(=O)N3CCCC3Cn3cccn3)cc2c1 (stereo unspecified) | -12%
O=C(O)c1ccccc1-c1ccc(CN2CCCC(O)C2)cc1 (stereo unspecified) | -9.16%
CCc1noc(CN2CCN(C(=O)COC)CC2)n1 | -8.09%
CC(C)c1cc(NCC2(N3CCOCC3)CCCCC2)ncn1 | -12.8%
Cc1ccccc1CC(C)(C)NC(=O)CCOc1cccc(C(N)=O)c1 | -4.07%
COC[C@@]12CC[C@@H](N3CCOCC3)C[C@H]1CCN(c1ncccc1C)C2 | -1.33%
CC(C)c1nnc(CNc2ccc(SC(F)(F)F)cc2)o1 | 11.5%
CCn1ccnc1CN1CCN(CCC(=O)NC2CCCCC2)CC1 | -12.3%
CC1=Nc2c(c(=O)[nH]n2C(C)C)C(c2ccc3ncccc3c2)S1 (stereo unspecified) | 4.66%
Fc1ccc(Cc2cccc(C3CCN(C4CCOCC4)CC3)n2)cc1 | 4.3%
O=S(=O)(c1c(F)cccc1F)N1CCC(Cn2cccn2)CC1 | -11.9%
COc1ccc(OC)c(Sc2ncccc2C(=O)NCC2CC2)c1 | 20.7%
Cc1cc(C(=O)NCc2c(C)nn(C)c2C)nc(N2CCCC2)n1 | 7.05%
CCc1ccc(O)c(C(=O)NC2CCN(Cc3ccncc3)CC2)c1 | 5.52%
Cc1c(C(=O)NCC2CCN(C)C2)n(C)c2c(C)cccc12 (stereo unspecified) | 10.1%
CC(NC(=O)c1ccc(CS(C)(=O)=O)o1)c1ccc(F)c(F)c1 (stereo unspecified) | -5.85%
Cc1ccc(OCC(O)CN2CCC(Cn3cc(C)cn3)CC2)cc1 (stereo unspecified) | -3.17%

Compound | cytotoxicity at 10 µM
O=c1ccc2c(n1CC1CCOCC1)CCN(Cc1ccoc1)CC2 | -128%
C[C@H]1C[C@H]2CN(C(=O)CCc3ccccc3)CC[C@H]2O1 | -75.6%
O=C1CN(CCCNC(=O)Nc2cccc(Cl)c2F)CCN1 | 15.2%
CCN(C)C(=O)NCC1(CN2CCOCC2)CCCCC1 | -5.18%
O=C(c1cncc(NCC2COc3ccccc3C2)n1)N1CCCCC1 (stereo unspecified) | 1.64%
CN(C(=O)NCc1nccn1Cc1ccccc1)C1CC1 | -2.22%
CCc1cc(NCCc2cc(F)cc(F)c2)n2nccc2n1 | 19.5%
Cc1noc(-c2cnc(NCC3CCCO3)nc2-c2ccco2)c1C (stereo unspecified) | 7.74%
Cc1ccoc1C(=O)N1C[C@@H]2[C@@H](C1)OCC(=O)N2Cc1cccnc1 | 9.38%
Cc1cc(-c2cnc(N3CCC(C(N)=O)CC3)nc2C(C)C)on1 | 72.2%
CCCS(=O)(=O)N1C[C@@H]2C[C@H](C(=O)N3CCN(C)CC3)[C@H](C1)O2 | 1.47%
CN(CC(=O)NCC(=O)Nc1ccc(F)cc1)Cc1cccs1 | 0.369%
COCCNc1ccc(CC2CCNC2)cn1 (stereo unspecified) | 9.33%
O=C(NC1CCC1)[C@@H]1CC[C@@H]2[C@@H](CCN2CCc2ccccc2)O1 | -127%
Cc1cc(C)cc(OCC(=O)N2CCC2)c1 | 2.01%
C[C@H]1C[C@@H]2CCN(Cc3ccco3)C[C@H]2O1 | -80.1%
COc1cccc(OCC2CCCN(Cc3ccncc3)C2)c1 (stereo unspecified) | -7.66%
COCC(=O)N1CCC(c2nc3ccc(-c4ccccc4)cn3n2)CC1 | -0.555%
CN(CCc1ccccn1)C(=O)CCC1CCCN(c2ccncc2)C1 (stereo unspecified) | -3.48%
CC(=O)c1cccc(OCCCC(=O)N(C)Cc2cccc(O)c2)c1 | -4.58%
O=C(Cc1ccccc1)N1CCC2(CC1)CN(c1ncccn1)CCO2 | -72.3%
O=C(NC1CCCC1)O[C@H]1COCCN(c2nc3ccccc3s2)C1 | -0.655%
CCN(C)C(=O)C1(c2ccc(F)cc2F)CCC1 | -7.74%

Compound | cytotoxicity at 10 µM
CN1CCCN(C(=O)NCc2csc(Br)c2)CC1 | -5.85%
Cc1ccc(CN2CC[C@H]3[C@H](CO[C@H]3CN(C)C)C2)o1 | -129%
Cc1nc(CN(C)C2CCN(Cc3sc(C)nc3C)C2)no1 (stereo unspecified) | -8.99%
CCOc1nc2cnccc2n(CC(=O)NCCc2ccccc2)c1=O | -6.29%
OC(CN1CCN(Cc2nnc(C3CC3)o2)CC1)c1ccccc1 (stereo unspecified) | -6.82%
Cc1cnc(CN2CCCC2c2noc(C(C)C)n2)cn1 (stereo unspecified) | -15.1%
COCCN(C)C[C@@H]1CN(Cc2ccnc3ccccc23)C[C@@H]1CO | -6.33%
CC(=O)N1CCCN(C(=O)CCc2c(C)nc3ccnn3c2C)CC1 | -3.12%
Cc1cc(NS(=O)(=O)c2ccccc2F)ccc1-n1cccc1C(=O)O | -5.67%
COc1c(CNCCc2c[nH]c3cc(F)ccc23)c(C)nn1C | -7.53%
Cc1ccc(C)c(OC2CCN(C(=O)CNc3ccccc3Cl)CC2)c1 | 40.2%
CCc1nc(C2CCCN2C(=O)c2cc(C3CC3)[nH]n2)no1 (stereo unspecified) | 1.03%
Cc1ccc(C)c(OC(C)C(=O)NCCNc2cccnc2)c1 (stereo unspecified) | 1.32%
CC(C)c1noc(C(C)N2CCN(c3ccc(C#N)cn3)CC2)n1 (stereo unspecified) | -2.57%
O=C(c1nn(-c2ccccc2F)cc1O)N1CCCCC1 | 3.36%
CC(C)NC(=O)CCNC(=O)Nc1cnn(-c2ccccc2F)c1 | 1.21%
COc1cc2cc(C)c(SCCN3CCCCC3)nc2cc1OC | -0.883%
CN(C)C(=O)N1Cc2nnn(C)c2C(COCC2CC2)C1 (stereo unspecified) | -10.7%
CCC1COCCN1C(=O)NCc1cccc(-c2cnn(C)c2)c1 (stereo unspecified) | -1.62%
COCCN(CCC#N)S(=O)(=O)c1ccc(F)cc1F | -3.54%
Cn1ncc2c1C(COCC1CC1)CN(C(=O)Cc1ccsc1)C2 (stereo unspecified) | 10.1%
CC(C)(C)CC(=O)N1CSCC1C(=O)NCc1cccc(C#N)c1 (stereo unspecified) | -9.78%
COCCCN(CCOC)C(=O)Nc1ccc(Br)cc1 | 6.66%

Compound | cytotoxicity at 10 µM
O=C(c1ccccc1)N1CCCN(C(=O)c2ncncc2Cl)CC1 | 4.26%
CC(C)c1nn(C)c(N(C)C)c1CNCc1ccccc1CO | -9.89%
CCN1CCN(C(=O)c2scnc2C)CC1 | 11.7%
COc1cc(C(F)(F)F)sc1C(=O)O | -3.29%
CCC1(CC)C(=O)NC(=O)N/C1=N/c1cccc(OC)c1 | -51.8%
CN(C)C(=O)c1ccc(C2CCCNC2)nc1 (stereo unspecified) | -20.7%
Cn1ccnc1C(NCc1ccccc1)c1ccc(F)cc1 (stereo unspecified) | 0.573%
c1ccc(CN2Cc3nccn3CC(Cn3cccn3)C2)nc1 (stereo unspecified) | -105%
O=C(NCC1CC1)C1CN(C(=O)c2cnccn2)CC12CCOCC2 (stereo unspecified) | 8.27%
Cc1ncncc1C(=O)N1CCCC(Cc2nccs2)C1 (stereo unspecified) | -9.13%
CCC(CNC(=O)C1CCC1)(OC)c1ccccc1 (stereo unspecified) | 1.95%
O=C(NCCc1cccnc1)c1ccc2nccn2c1 | -38.6%
COc1cccc2c1OCC(C(=O)N(C)CCCc1cnn(C)c1)C2 (stereo unspecified) | -2.98%
O=C(N1CCCC1)N1CC[C@H]2[C@H]1CCN2c1ncccn1 | -1.19%
COc1ccc(CNCCc2cc(F)cc3c2OCOC3)cc1O | -9.26%
N#Cc1cn[nH]c1NCc1cc(Cl)cc(Cl)c1O | 19.1%
CC[C@H](C)[C@@H](CO)NC(C)Cc1ccccc1F (stereo partly specified) | -7.36%
Cc1cc(C)cc(C(=O)Nc2cccc(CN3CCCC3C(N)=O)c2)c1 (stereo unspecified) | 4.38%
O=C(NC[C@H]1OC[C@@H]2CN(Cc3ccco3)CC[C@@H]21)c1cccnc1 | -141%
